# DDE Tn6 FP inh: DD(E)-Tn6 binding inhibition, primary FP screen. Fibrin DD(E) TRITC-Tn6 fluorescence polarization displacement. inhibition, % at 8.3 µM. actives 0.21% (n = 370,000);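 active = inhibition above a per-campaign cutoff: mean of compounds within control limits plus 3 SD, cut at about 15% in these data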;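 also: 0% = median of all compound wells on the plate and 100% = blocking peptide control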
# Target sequence (P02675 whole entry, looked up): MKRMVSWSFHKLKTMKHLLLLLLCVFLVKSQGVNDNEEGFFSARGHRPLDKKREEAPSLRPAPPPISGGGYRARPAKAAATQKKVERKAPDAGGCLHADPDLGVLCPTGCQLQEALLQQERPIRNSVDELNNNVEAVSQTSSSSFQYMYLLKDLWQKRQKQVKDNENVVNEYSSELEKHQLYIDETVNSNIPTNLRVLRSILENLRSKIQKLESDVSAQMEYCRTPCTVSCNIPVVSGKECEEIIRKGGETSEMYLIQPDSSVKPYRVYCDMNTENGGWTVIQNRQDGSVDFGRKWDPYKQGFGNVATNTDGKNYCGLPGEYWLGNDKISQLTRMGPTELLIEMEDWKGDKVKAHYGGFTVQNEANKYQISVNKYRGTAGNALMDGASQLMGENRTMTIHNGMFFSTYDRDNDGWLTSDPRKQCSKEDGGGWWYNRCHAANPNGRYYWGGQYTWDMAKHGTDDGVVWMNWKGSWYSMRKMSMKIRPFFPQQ
# CAL PDZ FP-1: human CAL PDZ-peptide interaction inhibition; AID 504414; actives 0.02% (n = 330,000); Q9HD26; inhibition, % at 20 µM; purified CAL PDZ, TMR-peptide fluorescence polarization, 1 h;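 active = highest replicate inhibition of at least 40%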;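 also: plate controls were DMSO neutral control wells for no effect and unlabeled competitor peptide control wells for full effect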
#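 Material: tagged CAL PDZ protein CerCALP, purified; buffer or medium: sodium phosphate/NaCl buffer pH 7.4 with TCEP, IgG, Thesit; also added: fluorescent TMR peptide probe; schedule: 1 h incubation at room temperature before polarization reading; technique: fluorescence polarization from S- and P-plane intensities, G-factor corrected; control set: unlabelled peptide and DMSO controls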
# Arrestin-AP2 inh: blocks beta-arrestin peptide binding to AP2 adaptin; actives 0.31% (n = 340,000); inhibition, % at 10 µM; AID 504490; FITC-arrestin peptide / GST-AP2 beads, flow cytometry; AP2 beta2 appendage carries R879A mutation;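 active = inhibition above a set limit, near 3 SD of compounds lacking own fluorescence, cut at about 54% in these data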;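 also: plate controls were DMSO wells for no effect and 5 µM unlabelled arrestin peptide for full effect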
#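 system = GST-tagged AP2 beta2-adaptin appendage (R879A) on 4 µm glutathione beads | reagent = FITC-labelled arrestin peptide probe, 50 nM final | schedule = compound with beads 12 min RT, then probe 1 h RT | signal = HyperCyt-sampled flow cytometry, FL1 channel, ex 488/em 535 nm | read-out = percent response from loss of bead-bound FITC fluorescence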
# Tn7 DDE FP: inhibitors of Tn7 peptide binding to human fibrin DD(E). P02675. FP displacement of FITC-Tn7 peptide from fibrin DD(E); 0% = median of compound wells per plate. inhibition, % at 8.3 µM. actives 0.13% (n = 370,000). AID 720508;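 active = inhibition above the mean of compounds falling within the control limits plus 3 SD of them, cut at about 14% in these data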;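 also: 0% = plate median of compound wells and 100% = 10 µM Aha-Tn7 peptide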
#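 System: human fibrin DD(E); quantity: Fibrin-DD(E) at 2 µM final; also added: fluorescent Tn7 probe at 0.1 µM; compound dosing: single nominal test concentration of 8.3 µM per compound; schedule: 10 min preincubation, 3 h with tracer, room temperature; detection: fluorescence polarization of the labelled Tn7 tracer; repeats: one replicate per compound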
# CAL PDZ FP-2: inhibitors of human CAL PDZ peptide binding; Q9HD26; purified CAL PDZ, TMR-peptide fluorescence polarization, 1 h; inhibition, % at 24.9 µM; actives 0.92% (n = 300,000); AID 602252;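 active = mean inhibition of at least 30% with at least half of replicates also reaching 30%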;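 also: 0% = DMSO neutral control and 100% = excess unlabeled competitor peptide PRC23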
# DDE Tn7 confirm: DD(E)-Tn7 binding inhibition, FP confirmation. shares compounds with Tn7 DDE FP. FP displacement of TRITC-Tn7 peptide from DD(E); 0% set at plate's compound-well median. inhibition, % at 8.3 µM. actives 5% (n = 460). AID 720628;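 active = inhibition above the campaign cutoff, the mean of compounds within control limits plus 3 SD, cut at about 14% in these data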;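 also: 100% = median FP of high control wells holding Aha-Tn7 inhibitor peptide; displacers lower polarization since freed probe rises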
# DDE Tn7 FP ctr: DD(E)-Tn7 binding inhibition, counter-screen | shares compounds with Tn7 DDE FP | fibrin DD(E), TRITC-Tn7 probe displacement, fluorescence polarization | inhibition, % at 8.3 µM | actives 3% (n = 460);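 active = inhibition above the cutoff, the mean of compounds lying between the control bounds plus 3 SD of those compounds, cut at about 17% in these data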;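 also: 0% = median of compound sample wells and 100% = excess unlabeled Aha-Tn7 peptide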
# Starred values were filed as active, the others as inactive; / = not tested or not shown. Shown are actives, neighbours in structure and some others; about 1.4% of the full set was active somewhere.
SMILES,DDE Tn6 FP inh,CAL PDZ FP-1,Arrestin-AP2 inh,Tn7 DDE FP,CAL PDZ FP-2,DDE Tn7 confirm,DDE Tn7 FP ctr
C/C(=C/c1c[n+](Cc2ccc3c(c2)OCO3)c(N)[nH]1)Cn1[nH]c(=O)n(-c2ccccc2)c1=O,7.2,/,/,-0.3,/,/,/
Nc1ccc2nc3c(=O)n(C4CCCCC4)c(=O)[nH]c3nc2c1,8.0,-1.2,8.6,26.7*,2.7,-5.9,7.0
COc1ccc(NC(=S)N2CCN(Cc3ccccc3)CC2)c(OC)c1,-2.7,-3.1,13.3,14.7*,1.1,4.0,6.4
Cc1cccc(N2C(=O)CN(Cc3cccs3)C2=S)c1,-0.9,0.0,-17.2,14.7*,-1.1,1.2,1.4
COc1ccc(NC(=O)c2cc3ccccc3oc2=O)cc1,-9.2,/,/,2.2,/,/,/
Cn1cccc1C(=O)N1CCN(S(=O)(=O)c2ccc([N+](=O)[O-])cc2)CC1,2.7,/,/,-7.1,/,/,/
COC(=O)c1cc(S(=O)(=O)N2CCCCC2C)c[nH]1 (stereo not given),-2.5,-2.2,23.2,5.7,6.7,/,/
CC(=O)c1cc(-c2ccc([N+](=O)[O-])cc2)c(=O)n2c1CCC2,-7.5,/,/,0.9,/,/,/
Cc1cc2nc3c(=O)[nH]c(=S)[nH]c3nc2cc1NC(=O)C(F)(F)F,4.2,-0.9,-11.7,15.7*,3.4,-7.1,-10.0
O=C1C=C(NNC(=O)c2cccnc2)CC(c2ccco2)C1 (stereo not given),-8.0,-2.2,-0.1,16.1*,-3.8,-1.2,-13.7
O=c1[nH]c(CN2CCN(c3ccccc3)CC2)nc2scc(-c3ccccc3)c12,-5.0,-0.8,41.1,0.4,-5.5,/,/
Cc1cc(C)nc(NS(=O)(=O)c2ccc(N/C=C\C(=O)c3ccc(Cl)cc3)cc2)n1,0.3,-2.4,-4.0,14.3*,-4.7,0.8,-7.0
CN1C(=O)c2cc(NC(=O)Nc3ccccc3)ccc2OC[C@H]2O[C@@H](CC(=O)N[C@H]3CCN(Cc4ccccc4)C3)CC[C@@H]21,-3.8,/,/,1.6,/,/,/
COc1ccc(CN2CCN(Cc3ccco3)CC2)c(OC)c1,7.9,-1.3,5.4,14.4*,1.2,1.9,0.1
CC(=N\NC(=O)c1ccc([N+](=O)[O-])cc1)/C(=N/O)C(=O)Nc1ccccc1,-0.6,-1.4,-7.4,15.7*,-3.1,1.4,0.9
Cc1ccc(OCCC(=O)OCC(=O)N2CCN(S(=O)(=O)c3ccc(Cl)cc3)CC2)cc1,0.3,-2.5,-0.4,14.7*,-2.7,-4.3,-5.5
C[N+]1=C(N)NC2=C3CCCCC3n3c(=O)n(-c4ccccc4)c(=O)n3C2C1 (stereo not given),1.8,/,/,4.6,/,/,/
CN(C)c1ccc(/C=N/NC(=O)c2ccc(CN3CCOCC3)cc2)cc1Br,-2.7,-4.8,30.3,14.2*,12.5,0.4,0.9
CCOC(=O)[C@]12CCCC3=C1N(CCC3)C(=O)[C@@H](CC(=O)NCc1cccc(C(F)(F)F)c1)C2,4.8,/,/,2.6,/,/,/
COc1ccccc1C(=O)NCCC(=O)NC1CCCCCC1,2.4,-0.4,2.0,3.3,/,/,/
COC(=O)[C@H](C(C)C)N(Cc1cn(Cc2ccccc2)nn1)S(=O)(=O)c1ccc(F)cc1Br,-2.0,/,/,4.6,/,/,/
COc1ccccc1CN1CCNC(=O)C1CC(=O)NCc1csc(C)n1 (stereo not given),1.5,-1.6,0.2,1.4,-2.0,/,/
COc1ccccc1NC(=O)CSc1nnc(COc2ccccc2OC)n1C,-0.3,-1.7,5.7,14.2*,-3.2,3.9,1.6
CCN(CC)CCCNc1ccc2ncn3c4ccc(O)cc4c(=O)c1c23,3.5,3.1,27.1,40.0*,-6.4,12.8,-3.6
Cc1ccc(-c2csc3ncnc(SCC(N)=O)c23)cc1,5.3,-3.0,-3.3,16.3*,-1.9,0.7,-0.9
SMILES,DDE Tn6 FP inh,CAL PDZ FP-1,Arrestin-AP2 inh,Tn7 DDE FP,CAL PDZ FP-2,DDE Tn7 confirm,DDE Tn7 FP ctr
CCCCN(C)C(=O)c1cc2cc3ccc(OC)cc3nc2s1,-1.6,-2.1,13.0,14.5*,0.1,4.2,4.6
CCOC(=O)c1oc2cccc(O)c2c1CN(Cc1ccccc1)C(C)=O,7.5,-0.4,-0.2,14.2*,-2.4,6.9,-1.0
CCN(CC)c1ccc2cc(C=O)c(=O)oc2c1,4.5,-2.8,28.4,-62.7,-1.5,/,/
CCN1C(=O)[C@H]2[C@@H](c3ccc(C)cc3)N3C(=O)N(c4ccc(OC)cc4)C(=O)[C@@]3(C)[C@H]2C1=O,1.2,0.1,1.4,16.2*,-2.2,-6.9,-13.4
COc1ccc(C(=O)COC(=O)c2ccc(NC(C)=O)cc2)cc1[N+](=O)[O-],-7.8,-1.4,-1.1,-3.7,-4.4,/,/
Cc1ccc(-c2cc(C(=O)NN=C/C=C/c3ccco3)[nH]n2)cc1C,-5.0,/,/,-1.3,/,/,/
CCCCn1c(=O)[nH]c2nc3cc(N)ccc3nc2c1=O,8.4,-0.7,16.7,25.1*,-1.9,-11.8,0.2
Cn1c(=O)c(NC2CCCCC2)c2c3c(cccc31)C(=O)c1ccccc1-2,-1.4,0.3,13.6,19.0*,4.8,2.3,11.5
Cn1nnnc1SCc1nc2ccccc2s1,4.0,0.3,-3.5,-7.2,/,/,/
Cc1ccc(CNS(=O)(=O)c2ccc(F)c(F)c2)n1C,-6.5,0.8,23.5,-6.0,-0.8,/,/
CC(C)CCN1C(=O)c2cccc3c(N)ccc(c23)C1=O,8.0,0.1,53.1,48.6*,-1.3,8.2,-1.0
O=C(NCc1nnc(SCC(=O)N2CCCCCC2)o1)c1ccccc1F,1.9,-1.4,-4.1,-5.5,-7.9,/,/
Cc1noc(C)c1COc1ccc(C(=O)N2CCN(S(=O)(=O)c3ccc(F)cc3)CC2)cc1,1.0,0.0,-5.3,3.8,0.5,/,/
COc1ccc(N=Nc2nc3ccc(Br)cc3n2C)cc1,5.9,-0.8,-4.1,55.5*,23.3,1.8,-0.3
CCN(Cc1ccccc1)C(=O)CCNS(=O)(=O)c1cc(Br)cnc1N,-2.8,-2.0,40.6,5.1,-4.2,/,/
COc1ccc2[nH]c(=O)c(CN(C)C(=O)c3ccncc3)cc2c1,-0.9,-1.6,-11.4,14.8*,/,-2.3,-4.2
Cc1cccc(NC(=O)CNC(=O)[C@@H](Cc2ccccc2)NC(=O)[C@H]2O[C@@H](n3ccc(=O)[nH]c3=O)[C@H](O)[C@@H]2O)c1C,-8.4,/,/,2.1,/,/,/
Cc1cc2nc3c(=O)n(CCc4ccccc4)c(=O)[nH]c3nc2cc1N,-4.6,-0.3,19.5,22.8*,-0.3,6.8,4.8
CCn1cc(C(=O)O)c(=O)c2cc(F)c(N3CCN(C)CC3)cc21,0.7,0.6,-0.3,-1.3,1.3,/,/
COc1ccc(/C=N/c2c(-c3ccco3)nc3ccccn23)cc1OC,-4.9,0.3,13.2,14.9*,-3.6,8.0,3.3
CC(=O)Nc1ccc(Nc2c3c4c(cccc4n(C)c2=O)C(=O)c2ccccc2-3)cc1,-1.9,-0.3,12.7,18.6*,-1.1,11.6,7.7

# Assay outcomes from PubChem BioAssay.
